Assay results published in ChEMBL document CHEMBL1144849, “Latrunculin A and its C-17-O-carbamates inhibit prostate tumor cell invasion and HIF-1 activation in breast tumor cells” (J Nat Prod, 2008).
Active and inactive are the calls of the source. The calls are words filed in the database; no cut-off is given here.

Key:
PC-3M [1] = assay: Antimetastatic activity in human PC3M cells expressing calcitonin assessed as decreased cell disaggregation by spheroid disaggregation assay; format: functional, cell-based
Outline: (§1)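 Spheroids grown from PC-3M-CT+ single-cell suspension (5×10^4/mL, serum-free RPMI 1640) on low-attachment plates rocked at 37 °C for 2 days, reaching 150–300 μm (~4×10^4 cells). One spheroid per ECM-coated well in serum-free medium, t=0 set at 1 h after plating. Photographed, cultured 48 h at 37 °C, fixed, Diff-Quik stained, migration diameter measured by micrometer minus initial diameter. Reported as percent increase in surface area.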

PC-3M [2] = assay: Antimetastatic activity in human PC3M cells expressing calcitonin assessed as decreased cell migration by spheroid disaggregation assay; format: functional, cell-based; outline: as §1
[3] = target: T1, Hypoxia inducible factors; HIF-1-alpha, HIF-2-alpha (Homo sapiens, UniProt Q16665+Q99814); assay: Inhibition of hypoxia-induced HIF1 activation in human T47D cells at 30 uM by cell based reporter gene assay
Outline: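 Transfected T47D luciferase reporter assay. Compound-treated cells exposed to hypoxia (5% CO2/1% O2/94% N2), normoxia, or 10 μM 1,10-phenanthroline as hypoxia mimetic, then luciferase activity read. Constitutive pGL3 control reporter run alongside.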

T47D = assay: Cell viability in human T47D cells at 30 uM by SRB method; format: functional
Outline: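 T47D cells in DMEM/F12 with 10% FCS plated at 30,000/well and left overnight at 37 °C. Compound added, 30 min preincubation, then 16 h (or 48 h) treatment at 37 °C, hypoxic (1% O2) or normoxic.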

[4] = target: T1, Hypoxia inducible factors; HIF-1-alpha, HIF-2-alpha; assay: Inhibition of hypoxia-induced HIF1 activation in human T47D cells by cell based reporter gene assay
Outline: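 T47D cells transfected with an HIF-1 luciferase reporter, treated with compound and exposed to hypoxia (5% CO₂/1% O₂/94% N₂) versus normoxia (5% CO₂/95% air). Luciferase activity measured.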

PC-3M [5] = assay: Antimetastatic activity in human PC3M cells expressing calcitonin assessed as shrinkage of actin fibers at 50 nM by Matrigel barrier assay; format: functional, cell-based
PC-3M [6] = assay: Antimetastatic activity in human PC3M cells expressing calcitonin assessed as inhibition calcitonin-induced invasion at 100 nM by Matrigel barrier assay; format: functional, cell-based
Outline: (§2)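 PC-3M-CT+ cells serum-starved 24 h, then 25×10³ cells seeded in the upper insert of Matrigel invasion chambers. Lower chamber held 90% basal RPMI plus 10% conditioned medium from cells expressing active Gαs. After 24 h, non-invaders were removed and the insert underside stained with Diff Quick. Cells counted in ≥6 fields at 100×, corrected for growth rate. Triplicate, repeated twice, mean ± SEM.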

PC-3M [7] = assay: Antimetastatic activity in human PC3M cells expressing calcitonin assessed as inhibition of invasion at 100 nM by Matrigel barrier assay; format: functional, cell-based; outline: as §2
PC-3M [8] = assay: Antimetastatic activity in human PC3M cells expressing calcitonin assessed as inhibition calcitonin-induced reorganization of actin fibers at 50 nM by Matrigel barrier assay; format: functional, cell-based
[9] = Cytotoxicity against human PC3M cells; format: functional, PC-3M
[10] = Antimetastatic activity in human PC3M cells expressing calcitonin assessed as decreased cell disaggregation at 500 nM by spheroid disaggregation assay relative to control; format: functional, PC-3M
Outline: (§3)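 Single PC-3M-CT+ spheroids (150–300 μm, ~4×10⁴ cells, grown 2 days on a rocking shaker in serum-free RPMI) placed on ECM-coated wells in serum-free medium. t = 0 set 1 h after plating. Cultured 48 h at 37 °C, then fixed and Diff-Quik stained. Migration diameter measured by micrometer minus initial spheroid diameter. Reported as average percent increase in surface area.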

[11] = Antimetastatic activity in human PC3M cells expressing calcitonin assessed as decreased cell migration at 500 nM by spheroid disintegration assay relative to control; format: functional, PC-3M; outline: as §3
[12] = target: T1, Hypoxia inducible factors; HIF-1-alpha, HIF-2-alpha; assay: Inhibition of 1,10-phenanthroline-induced HIF1 activation in human T47D cells by cell based reporter gene assay
Outline: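 T47D cells transfected with an HIF-1 luciferase reporter, treated with compound and stimulated with 10 μM 1,10-phenanthroline as a hypoxia mimetic. Luciferase activity measured.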

Row | SMILES | Activity (PC-3M [1]) | Activity (PC-3M [2]) | inhibition [3] [%] | Activity (T47D) [%] | IC50 [4] [µM] | Activity (PC-3M [5]) | Activity (PC-3M [6]) | Activity (PC-3M [7]) | Activity (PC-3M [8]) | Activity [9] [nM] | Fold change [10] | Fold change [11] | IC50 [12] [µM]
1 | C/C1=C/C(=O)O[C@@H]2C[C@@H](CC[C@H](C)/C=C\C=C\CC1)O[C@@](OC(=O)NCCCl)([C@@H]1CSC(=O)N1)C2 | inactive | inactive | < 50 | <20 |  |  |  |  |  |  |  |  | 
2 | C/C1=C/C(=O)O[C@@H]2C[C@@H](CC[C@H](C)/C=C\C=C\CC1)O[C@@](OC(=O)NCCBr)([C@@H]1CSC(=O)N1)C2 | inactive | inactive | < 50 | <20 |  |  |  |  |  |  |  |  | 
3 | C/C1=C/C(=O)O[C@@H]2C[C@@H](CC[C@H](C)/C=C\C=C\CC1)O[C@@](OC(=O)NCc1ccccc1)([C@@H]1CSC(=O)N1)C2 | Dose-dependent effect | Dose-dependent effect |  | <20 | 29 |  |  |  |  |  |  |  | 
4 | C/C1=C/C(=O)O[C@@H]2C[C@@H](CC[C@H](C)/C=C\C=C\CC1)O[C@@](OC(=O)NCCCCl)([C@@H]1CSC(=O)N1)C2 | Dose-dependent effect | Dose-dependent effect | < 50 | <20 |  |  |  |  |  |  |  |  | 
5 | C/C1=C/C(=O)O[C@@H]2C[C@@H](CC[C@H](C)/C=C\C=C\CC1)O[C@@](OC(=O)Nc1ccccc1)([C@@H]1CSC(=O)N1)C2 | Dose-dependent effect | Dose-dependent effect | < 50 | <20 |  |  |  |  |  |  |  |  | 
6 | C/C1=C/C(=O)O[C@@H]2C[C@@H](CC[C@H](C)/C=C\C=C\CC1)O[C@@](O)([C@@H]1CSC(=O)N1)C2 [LATRUNCULIN A] |  |  |  | <20 | 6.7 | Active | Active | Active | Active | 500 | 3 | 3 | 25
